ChEMBL document CHEMBL3994577, “New amphiphilic neamine conjugates bearing a metal binding motif active against MDR E. aerogenes Gram-negative bacteria” (2017)
In brackets after ≈: the same amount, converted by molar mass. Activity calls are given as the source filed them. No cut-off for these calls is given here. Bridge positions count the residues as written; N and C are the ends. Square brackets hold non-standard residues; d marks the D form. Peptide text beside a SMILES is read from it. * marks the point of attachment. βNA = c1ccc2cc(N*)ccc2c1; Dab = NCC[C@H](N)C(=O)O

How the values were obtained:
Escherichia coli [1] = assay: Antibacterial activity against wild type Escherichia coli AG100 after 18 hrs by broth dilution method; format: functional; conditions: AG100, 18 h
Outline: (§1)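 Broth microdilution MIC in MH broth with two-fold serial dilutions of compounds from DMSO solutions (final DMSO ≤ 0.5%). Inoculum was 2x10⁵ cfu per 200 µL, incubated 18 h at 37°C. MIC was the lowest concentration with no visible growth, given as the mean of at least three independent experiments, in µM. AG100A was grown with kanamycin (50 µg.mL^-1).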

Klebsiella aerogenes [2] = assay: Antibacterial activity against multidrug resistant Enterobacter aerogenes EA289 over-expressing AcrAB-TolC after 18 hrs in presence of polymyxin B nonapeptide by broth dilution method; format: functional; conditions: EA289, 18 h
Outline: (§2)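 Broth microdilution in MH broth. Inoculum 2x10⁵ cfu per well, with two-fold serial dilutions of compound from DMSO stocks (final DMSO ≤0.5%). MIC is the lowest concentration with no visible growth after 18 h at 37°C. Values are means of at least three independent experiments, in µM. Strains grown at 37°C; EA298 kept with kanamycin 50 µg.mL^-1.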

Escherichia coli [3] = assay: Antibacterial activity against AcrAB deficient Escherichia coli AG100A after 18 hrs by broth dilution method; format: functional; outline: as §1
Escherichia coli [4] = assay: Antibacterial activity against AcrAB deficient Escherichia coli AG100A after 18 hrs in presence of polymyxin B nonapeptide by broth dilution method; format: functional
Klebsiella aerogenes [5] = assay: Antibacterial activity against multidrug resistant Enterobacter aerogenes EA289 over-expressing AcrAB-TolC after 18 hrs by broth dilution method; format: functional; conditions: EA289, 18 h; outline: as §2
Klebsiella aerogenes [6] = assay: Antibacterial activity against Enterobacter aerogenes EA298 TolC deficient after 18 hrs in presence of polymyxin B nonapeptide by broth dilution method; conditions: EA298, 18 h
Escherichia coli [7] = assay: Antibacterial activity against wild type Escherichia coli AG100 after 18 hrs in presence of polymyxin B nonapeptide by broth dilution method; format: functional; conditions: AG100, 18 h
Klebsiella aerogenes [8] = assay: Antibacterial activity against Enterobacter aerogenes EA298 TolC deficient after 18 hrs by broth dilution method; conditions: EA298, 18 h
Klebsiella aerogenes [9] = assay: Induction of membrane permeability in multidrug resistant Enterobacter aerogenes EA289 over-expressing AcrAB-TolC assessed as nitrocefin hydrolysis at 64 uM after 1 hr in presence of CCCP relative to control; format: functional; parameters: scale not given: the % may be the effect or the level left
Outline: (§3)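 EA289 grown to exponential phase (OD600 0.5), washed in PPB (K₂HPO₄ 20 mM, MgCl₂ 1 mM, pH 7), adjusted to OD 0.375. Cells mixed with two-fold dilutions of compound (final 2–64 µM) plus CCCP 3.3 µM at 37°C. Nitrocefin added at t=0; OD490 followed for 1 h. Duplicate or triplicate.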

Klebsiella aerogenes [10] = assay: Decrease in 1,2'-DiNaphtylAmine efflux in multidrug resistant Enterobacter aerogenes EA289 over-expressing AcrAB-TolC at 8 to 16 uM after 18 hrs measured every 4 sec for 6 mins in presence of glucose by fluorescence assay; format: functional
Outline: (§4)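 EA289 grown 24 h at 37°C, washed and resuspended in PPB at OD600 0.25. Cells loaded with 1,2'-DNA 32 µM plus CCCP 5 µM for 18 h at 37°C in the dark, washed, then mixed with compound (final 0.5–128 µM) at 37°C. Fluorescence (ex 370/em 420 nm) read every 4 s for 6 min. Glucose added at cycle 20 (~100 s) to start efflux.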

Klebsiella aerogenes [11] = assay: Induction of membrane permeability in multidrug resistant Enterobacter aerogenes EA289 over-expressing AcrAB-TolC assessed as increase in nitrocefin hydrolysis measured for 1 hr in presence of CCCP; format: functional; outline: as §3
Klebsiella aerogenes [12] = assay: Decrease in 1,2'-DiNaphtylAmine efflux in multidrug resistant Enterobacter aerogenes EA289 over-expressing AcrAB-TolC up to 128 uM after 18 hrs measured every 4 sec for 6 mins in presence of glucose by fluorescence assay
Klebsiella aerogenes [13] = assay: Decrease in 1,2'-DiNaphtylAmine efflux in multidrug resistant Enterobacter aerogenes EA289 over-expressing AcrAB-TolC up to 32 uM after 18 hrs measured every 4 sec for 6 mins in presence of glucose by fluorescence assay; format: functional; outline: as §4
Klebsiella aerogenes [14] = assay: Induction of membrane permeability in multidrug resistant Enterobacter aerogenes EA289 over-expressing AcrAB-TolC assessed as nitrocefin hydrolysis at 3 uM up to 20 mins in presence of CCCP relative to control; format: functional; outline: as §3
Klebsiella aerogenes [15] = assay: Decrease in 1,2'-DiNaphtylAmine efflux in multidrug resistant Enterobacter aerogenes EA289 over-expressing AcrAB-TolC at 32 uM after 18 hrs measured every 4 sec for 6 mins in presence of glucose by fluorescence assay; format: functional; outline: as §4
Klebsiella aerogenes [16] = assay: Induction of membrane permeability in multidrug resistant Enterobacter aerogenes EA289 over-expressing AcrAB-TolC assessed as nitrocefin hydrolysis at 0.75 to 48 uM after 1 hr in presence of CCCP; format: functional
Klebsiella aerogenes [17] = assay: Induction of membrane permeability in multidrug resistant Enterobacter aerogenes EA289 over-expressing AcrAB-TolC assessed as nitrocefin hydrolysis at 32 uM after 50 mins in presence of CCCP relative to control; format: functional; parameters: scale not given: the % may be the effect or the level left; outline: as §3
[18] = Binding affinity to Zn2+ in Muller-Hinton broth at 50 uM by ESI-MS analysis
Outline: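 Free ligand incubated in Mueller Hinton broth, the medium used for the antibacterial assays, then analysed by positive-ion ESI mass spectrometry for metal-bound species. […] Preformed Zn(II) and Cu(II) complexes were incubated in MH under the same conditions to check their stability.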

| Compound | MIC (Escherichia coli [1]) [µM] | MIC (Klebsiella aerogenes [2]) [µM] | MIC (Escherichia coli [3]) [µM] | MIC (Escherichia coli [4]) [µM] | MIC (Klebsiella aerogenes [5]) [µM] | MIC (Klebsiella aerogenes [6]) [µM] | MIC (Escherichia coli [7]) [µM] | MIC (Klebsiella aerogenes [8]) [µM] | Activity (Klebsiella aerogenes [11]) | other results |
| --- | --- | --- | --- | --- | --- | --- | --- | --- | --- | --- |
| [N-]=[N+]=NCCCCCCO[C@@H]1[C@@H](OCc2ccc3ccccc3c2)[C@H](N)C[C@H](N)[C@H]1O[C@H]1O[C@H](CN)[C@@H](OCc2ccc3ccccc3c2)[C@H](OCc2ccc3ccccc3c2)[C@H]1N | 32 (≈ 27.8 µg/mL) | 8 to 32 | 32 (≈ 27.8 µg/mL) | 16 | 16 (≈ 13.9 µg/mL) | 32 | 32 | 16 (≈ 13.9 µg/mL) | – | – |
| CN1CCN(c2c(F)cc3c(=O)c(C(=O)O)cn(CCF)c3c2F)CC1 [FLEROXACIN] | 0.5 (≈ 0.185 µg/mL) | – | 0.125 (≈ 0.0462 µg/mL) | – | > 128 | – | – | 16 (≈ 5.91 µg/mL) | – | – |
| O=C(N[C@H](CO)[C@H](O)c1ccc([N+](=O)[O-])cc1)C(Cl)Cl [CHLORAMPHENICOL] | 8 (≈ 2.59 µg/mL) | – | 1 (≈ 0.323 µg/mL) | – | > 128 | – | – | 32 (≈ 10.3 µg/mL) | – | – |
| NC[C@H]1O[C@H](O[C@H]2[C@H](OCCCCCCNC(=O)CCCCN(Cc3ccccn3)Cc3ccccn3)[C@@H](OCc3ccc4ccccc4c3)[C@H](N)C[C@@H]2N)[C@H](N)[C@@H](OCc2ccc3ccccc3c2)[C@@H]1OCc1ccc2ccccc2c1 | 8 to 16 (≈ 8.99 to 18 µg/mL) | 8 | 8 to 16 (≈ 8.99 to 18 µg/mL) | 2 to 4 | 16 (≈ 18 µg/mL) | 4 to 8 | 4 | 8 (≈ 8.99 µg/mL) | Dose-dependent effect | Activity (Klebsiella aerogenes [9]): 60%; Activity (Klebsiella aerogenes [10]): Active |
| NC[C@H]1O[C@H](O[C@H]2[C@H](O)[C@@H](O)[C@H](N)C[C@@H]2N)[C@H](N)[C@@H](O)[C@@H]1O [NEAMINE] | 16 to 32 (≈ 5.16 to 10.3 µg/mL) | 16 | 128 (≈ 41.3 µg/mL) | 128 | 32 (≈ 10.3 µg/mL) | > 128 | 8 | > 128 | – | – |
| N=C(N)NCCC[C@H](NC(=O)[C@@H](N)Cc1ccccc1)C(=O)Nc1ccc2ccccc2c1 (H-Phe-Arg-βNA) | – | – | – | – | – | – | – | – | – | Activity (Klebsiella aerogenes [12]): inactive |
| N#CC(C#N)=NNc1cccc(Cl)c1 | – | – | – | – | – | – | – | – | – | Activity (Klebsiella aerogenes [13]): Active |
| POLYMYXIN B | – | – | – | – | – | – | – | – | – | Activity (Klebsiella aerogenes [14]): Active |
| NC[C@H]1O[C@H](O[C@H]2[C@H](OCCCCCCNC(=O)CCCC(=O)Nc3cccc(CN(Cc4ccccc4)Cc4ccccc4)c3)[C@@H](OCc3ccc4ccccc4c3)[C@H](N)C[C@@H]2N)[C@H](N)[C@@H](OCc2ccc3ccccc3c2)[C@@H]1OCc1ccc2ccccc2c1 | 128 (≈ 159 µg/mL) | 128 | 32 to 128 (≈ 39.7 to 159 µg/mL) | 32 | 128 (≈ 159 µg/mL) | 32 to 64 | 32 to 64 | 64 to 128 (≈ 79.4 to 159 µg/mL) | Dose-dependent effect | Activity (Klebsiella aerogenes [9]): 20%; Activity (Klebsiella aerogenes [15]): Active |
| CC(C)C[C@@H]1NC(=O)[C@@H](Cc2ccccc2)NC(=O)[C@H](CCN)NC(=O)[C@@H](NC(=O)[C@H](CCN)NC(=O)[C@@H](N)[C@@H](C)O)CCNC(=O)[C@H]([C@@H](C)O)NC(=O)[C@H](CCN)NC(=O)[C@H](CCN)NC1=O (H-T[Dab][Dab][Dab][dF]L[Dab][Dab]T; lactam 3-C) | – | – | – | – | – | – | – | – | – | Activity (Klebsiella aerogenes [16]): inactive |
| NC[C@H]1O[C@H](O[C@H]2[C@H](OCCCCCCNC(=O)CCCC(=O)Nc3cccc(CN(Cc4ccccn4)Cc4ccccn4)n3)[C@@H](OCc3ccc4ccccc4c3)[C@H](N)C[C@@H]2N)[C@H](N)[C@@H](OCc2ccc3ccccc3c2)[C@@H]1OCc1ccc2ccccc2c1 | 2 to 4 (≈ 2.49 to 4.97 µg/mL) | 4 to 8 | 2 (≈ 2.49 µg/mL) | 2 | 4 (≈ 4.97 µg/mL) | 2 | 2 to 4 | 2 to 8 (≈ 2.49 to 9.95 µg/mL) | Dose-dependent effect | Activity (Klebsiella aerogenes [17]): 90%; Activity (Klebsiella aerogenes [10]): Active; Activity [18]: Active |
| NC[C@H]1O[C@H](O[C@H]2[C@H](OCCCCCCNC(=O)CCCC(=O)N3CCCNCCNCCCNCC3)[C@@H](OCc3ccc4ccccc4c3)[C@H](N)C[C@@H]2N)[C@H](N)[C@@H](OCc2ccc3ccccc3c2)[C@@H]1OCc1ccc2ccccc2c1 | 4 (≈ 4.55 µg/mL) | 8 | 2 (≈ 2.28 µg/mL) | 1 to 2 | 4 to 16 (≈ 4.55 to 18.2 µg/mL) | 2 | 2 | 2 to 4 (≈ 2.28 to 4.55 µg/mL) | Dose-dependent effect | Activity (Klebsiella aerogenes [10]): Active |
| O=C(O)c1cn(C2CC2)c2cc(N3CCNCC3)c(F)cc2c1=O [CIPROFLOXACIN] | 0.125 (≈ 0.0414 µg/mL) | – | 0.03 (≈ 0.00994 µg/mL) | – | 64 (≈ 21.2 µg/mL) | – | – | 8 (≈ 2.65 µg/mL) | – | – |
| CC(C)(O/N=C(\C(=O)N[C@@H]1C(=O)N2C(C(=O)[O-])=C(C[n+]3ccccc3)CS[C@H]12)c1csc(N)n1)C(=O)O [CEFTAZIDIME] | 0.5 (≈ 0.273 µg/mL) | – | 0.25 (≈ 0.137 µg/mL) | – | > 128 | – | – | > 128 | – | – |
| NCCCCCCO[C@@H]1[C@@H](OCc2ccc3ccccc3c2)[C@H](N)C[C@H](N)[C@H]1O[C@H]1O[C@H](CN)[C@@H](OCc2ccc3ccccc3c2)[C@H](OCc2ccc3ccccc3c2)[C@H]1N | 8 (≈ 6.74 µg/mL) | 16 to 32 | 8 (≈ 6.74 µg/mL) | 4 | 16 (≈ 13.5 µg/mL) | 4 to 8 | 8 | 4 (≈ 3.37 µg/mL) | Dose-dependent effect | – |
